The text below walks through data of ChEMBL document CHEMBL5385966, “Synthesis and biological evaluation of new naphthalimide-thiourea derivatives as potent antimicrobial agents active against multidrug-resistant Staphylococcus aureus and Mycobacterium tuberculosis” (RSC Med Chem, 2024).

Usually MIC stands for the lowest concentration found to suppress growth. A word on the CC50: it is the concentration giving 50% cytotoxicity.

≈ marks a conversion by molar mass, not a printed value. Calls of active or inactive are those of the source. No cut-off for these calls is given here.

The subject of data set [1] is Staphylococcus aureus. The data set can be described thus: Antimicrobial activity against Staphylococcus aureus assessed as microbial growth inhibition. The class given is functional.
Data set [2] deals with Staphylococcus aureus. Kind of data set: Antimicrobial activity against methicillin-resistant Staphylococcus aureus Newman assessed as microbial growth inhibition. The class given is functional.
Data set [3] relates to Mycobacteroides abscessus. The data set can be described thus: Antimycobacterial activity against Mycobacterium abscessus ATCC 19977 assessed as bacterial growth inhibition incubated for 72 hrs by resazurin dye based broth microdilution method. The class given is functional, organism-based. The method in brief: (§1)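 Broth microdilution in Middlebrook 7H9 with 10% ADC-Tween-80 (0.2% glycerol, 0.05% Tween-80), inoculum ~10⁶ cfu/mL. Compounds came from 10 mg/mL DMSO stocks and were tested as two-fold serial dilutions at 37 °C, 7 days for M. tuberculosis H37Rv and 72 h for NTM. Growth was read visually with PrestoBlue resazurin dye; MIC was the lowest concentration preventing growth. Triplicate determinations, each in duplicate.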

The subject of data set [4] is Staphylococcus aureus. The data set can be described thus: Bactericidal activity against Staphylococcus aureus ATCC 29213 assessed as reduction in remnant bacterial cells measured for 24 hrs by time-kill assay. The class given is functional, organism-based. In outline: (§2)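 Time-kill assay: S. aureus ATCC 29213 at ~10⁶ cfu/mL in MHB, exposed to 1X and 10X MIC at 37 °C, in triplicate. Samples taken at 0, 1, 6 and 24 h were serially diluted in PBS and plated on TSA for 18-20 h at 37 °C. Surviving cfu/mL were counted against untreated controls.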

Data set [5] relates to Staphylococcus aureus. The data set can be described thus: Antibacterial activity against methicillin/ceftriaxone/meropenem/vancomycin/teicoplanin-resistant Staphylococcus aureus VRS12 clinical isolate assessed as bacterial growth inhibition incubated for 16 to 18 hrs by CLSI based antibiotic susceptibility testing method. The class given is functional. Conditions: time 16-18 hrs. In outline: (§3)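 Broth microdilution in cation-adjusted Mueller-Hinton broth. Compounds were tested at […], with levofloxacin as reference and medium-only controls. Plates were incubated at 37 °C for 16-18 h. MIC was the lowest concentration with no visible growth; three independent determinations, each in duplicate.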

In another data set the test system is Klebsiella pneumoniae. Kind of data set: Antibacterial activity against Klebsiella pneumoniae BAA 1705 assessed as bacterial growth inhibition incubated for 16 to 18 hrs by CLSI based antibiotic susceptibility testing method. The class given is functional, organism-based. Conditions: time 16-18 hrs. The method in brief:
as §3

For a further data set, the system named is Mycobacteroides chelonae. The data set can be described thus: Antimycobacterial activity against Mycobacteroides chelonae ATCC 35752 assessed as bacterial growth inhibition incubated for 72 hrs by resazurin dye based broth microdilution method. The class given is functional, organism-based. In outline: as §1
In general terms: The colour change of resazurin is a common sign of viable cells or microbes.

In data set [6] the test system is Staphylococcus aureus. The data set can be described thus: Antibacterial activity against methicillin/ceftriaxone/meropenem-resistant Staphylococcus aureus NRS10129 clinical isolate assessed as bacterial growth inhibition incubated for 16 to 18 hrs by CLSI based antibiotic susceptibility testing method. The class given is functional. Conditions: time 16-18 hrs. In outline: as §3

The subject of data set [7] is Staphylococcus aureus. Kind of data set: Antibacterial activity against methicillin/ceftriaxone-resistant Staphylococcus aureus NRS10194 clinical isolate assessed as bacterial growth inhibition incubated for 16 to 18 hrs by CLSI based antibiotic susceptibility testing method. The class given is functional. Conditions: time 16-18 hrs. In outline:
as §3

Data set [8] has as its system Mycobacterium tuberculosis. The data set can be described thus: Antimycobacterial activity against Mycobacterium tuberculosis H37Rv ATCC 27294 assessed as bacterial growth inhibition incubated for 7 days by resazurin dye based broth microdilution method. The class given is functional. Conditions: H37Rv ATCC 27294, 168 h, time 7 day. The method in brief: as §1
In a further data set the test system is Acinetobacter baumannii. The data set can be described thus: Antibacterial activity against Acinetobacter baumannii BAA 1605 assessed as bacterial growth inhibition incubated for 16 to 18 hrs by CLSI based antibiotic susceptibility testing method. The class given is functional, organism-based. The note with it: time 16-18 hrs. In outline:
as §3

Data set [9] concerns Staphylococcus aureus. Kind of data set: Antibacterial activity against Staphylococcus aureus ATCC 29213 assessed as bacterial growth inhibition incubated for 16 to 18 hrs by CLSI based antibiotic susceptibility testing method. The class given is functional. The note with it: time 16-18 hrs. The method in brief:
as §3

The subject of data set [10] is Staphylococcus aureus. Kind of data set: Antibacterial activity against methicillin/ceftriaxone/meropenem/gentamycin/vancomycin/teicoplanin-resistant Staphylococcus aureus VRS1 clinical isolate assessed as bacterial growth inhibition incubated for 16 to 18 hrs by CLSI based antibiotic susceptibility testing method. The class given is functional. Conditions: time 16-18 hrs. The method in brief:
as §3

For data set [11], the system named is Staphylococcus aureus. The data set can be described thus: Antibacterial activity against methicillin/ceftriaxone/meropenem-resistant Staphylococcus aureus NRS10192 clinical isolate assessed as bacterial growth inhibition incubated for 16 to 18 hrs by CLSI based antibiotic susceptibility testing method. The class given is functional. The note with it: time 16-18 hrs. The method in brief:
as §3

In a further data set the test system is Escherichia coli. The data set can be described thus: Antibacterial activity against Escherichia coli ATCC 25922 assessed as bacterial growth inhibition incubated for 16 to 18 hrs by CLSI based antibiotic susceptibility testing method. The class given is functional, organism-based. The note with it: time 16-18 hrs. In outline: as §3
Data set [12] can be described thus: Cytotoxicity against African green monkey Vero cells by MTT assay. The class given is toxicity, cell-based. The note with it: chlorocebus sabaeus. The method in brief: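 Vero cells were seeded at ~10³ per well at 37 °C, 5% CO2. After 24 h, compounds were added at 5-100 mg/L for 72 h. […] was added for 4 h, formazan was dissolved in DMSO and read at 540 nm. CC50 was taken as the lowest concentration reducing viability by 50%; doxorubicin was the positive control; triplicate.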
A general note: Tetrazolium dyes change colour on reduction, which living cells bring about.

The subject of data set [13] is Staphylococcus aureus. The data set can be described thus: Antibacterial activity against methicillin-sensitive Staphylococcus aureus ATCC 29213 clinical isolate assessed as bacterial growth inhibition incubated for 16 to 18 hrs by CLSI based antibiotic susceptibility testing method. The class given is functional. The note with it: time 16-18 hrs. The method in brief: as §3

For data set [14], the system named is Staphylococcus aureus. The data set can be described thus: Antibacterial activity against methicillin/ceftriaxone/meropenem-resistant Staphylococcus aureus NRS10198 clinical isolate assessed as bacterial growth inhibition incubated for 16 to 18 hrs by CLSI based antibiotic susceptibility testing method. The class given is functional. Conditions: time 16-18 hrs. In outline:
as §3

In data set [15] the test system is Staphylococcus aureus. Kind of data set: Antibacterial activity against methicillin/ceftriaxone/meropenem/gentamycin/linezolid-resistant Staphylococcus aureus NRS10100 clinical isolate assessed as bacterial growth inhibition incubated for 16 to 18 hrs by CLSI based antibiotic susceptibility testing method. The class given is functional. The note with it: time 16-18 hrs. The method in brief: as §3

In another data set the test system is Pseudomonas aeruginosa. The data set can be described thus: Antibacterial activity against Pseudomonas aeruginosa ATCC 27853 assessed as bacterial growth inhibition incubated for 16 to 18 hrs by CLSI based antibiotic susceptibility testing method. The class given is functional, organism-based. Conditions: time 16-18 hrs. In outline: as §3
In data set [16] the test system is Staphylococcus aureus. The data set can be described thus: Antibacterial activity against methicillin/ceftriaxone/meropenem-resistant Staphylococcus aureus NRS10193 clinical isolate assessed as bacterial growth inhibition incubated for 16 to 18 hrs by CLSI based antibiotic susceptibility testing method. The class given is functional. Conditions: time 16-18 hrs. In outline:
as §3

Data set [17] concerns Staphylococcus aureus. Kind of data set: Antibacterial activity against methicillin/ceftriaxone/meropenem-resistant Staphylococcus aureus NRS10191 clinical isolate assessed as bacterial growth inhibition incubated for 16 to 18 hrs by CLSI based antibiotic susceptibility testing method. The class given is functional. The note with it: time 16-18 hrs. The method in brief: as §3

In data set [18] the test system is Mycolicibacterium fortuitum. Kind of data set: Antimycobacterial activity against Mycobacterium fortuitum ATCC 6841 assessed as bacterial growth inhibition incubated for 72 hrs by resazurin dye based broth microdilution method. The class given is functional, organism-based. The method in brief:
as §1

Data set [19] has as its system Staphylococcus aureus. Kind of data set: Antibacterial activity against methicillin/ceftriaxone/meropenem/vancomycin/teicoplanin-resistant Staphylococcus aureus VRS4 clinical isolate assessed as bacterial growth inhibition incubated for 16 to 18 hrs by CLSI based antibiotic susceptibility testing method. The class given is functional. Conditions: time 16-18 hrs. In outline:
as §3

The subject of data set [20] is Staphylococcus aureus. Kind of data set: Bactericidal activity against Staphylococcus aureus ATCC 29213 assessed as reduction in remnant bacterial cells at 10 times MIC measured for 24 hrs by time-kill assay. The class given is functional. The method in brief: as §2
Data set [21] in a line: Selectivity index, ratio of CC50 for African green monkey Vero cells to MIC for Staphylococcus aureus ATCC 29213. The class given is toxicity, cell-based. Conditions: read-out: Selectivity Index.
For data set [22], the system named is Staphylococcus aureus. The data set can be described thus: Antibacterial activity against methicillin/ceftriaxone/meropenem/gentamycin/linezolid-resistant Staphylococcus aureus NRS10119 clinical isolate assessed as bacterial growth inhibition incubated for 16 to 18 hrs by CLSI based antibiotic susceptibility testing method. The class given is functional. The note with it: time 16-18 hrs. In outline:
as §3

Data set [23] relates to Staphylococcus aureus. The data set can be described thus: Antibacterial activity against methicillin/ceftriaxone/meropenem-resistant Staphylococcus aureus NRS10186 clinical isolate assessed as bacterial growth inhibition incubated for 16 to 18 hrs by CLSI based antibiotic susceptibility testing method. The class given is functional. Conditions: time 16-18 hrs. The method in brief:
as §3

The test system of data set [24] is Staphylococcus aureus. Kind of data set: Antimicrobial activity against methicillin-resistant Staphylococcus aureus assessed as microbial growth inhibition by NCCLS based assay. The class given is functional.

Take `COc1ccc(-c2csc(NC(=S)N[C@@H]3O[C@H](COC(C)=O)[C@@H](OC(C)=O)[C@H](OC(C)=O)[C@H]3OC(C)=O)n2)cc1[N+](=O)[O-]`: the MIC in the data set on Staphylococcus aureus [1] was 0.78 µg/mL (≈ 1.22 µM).
The same measure, in the same setting: under `CCCCCc1nnc(NC(=S)NS(=O)(=O)c2ccc(C)cc2)s1` stands 0.78 µg/mL (≈ 2.03 µM).
With `S=C(Nc1ccc(Cl)cc1)n1ccc(OCc2ccccc2)n1`, in the data set on Staphylococcus aureus [2], the MIC was 0.15 µM (≈ 0.0516 µg/mL).
As for `CCCOC(=O)c1ccc2sc(NC(=S)N[C@@H]3O[C@H](COC(C)=O)[C@@H](OC(C)=O)[C@H](OC(C)=O)[C@H]3OC(C)=O)nc2c1`, in the data set with Staphylococcus aureus [1], the MIC is 0.78 µg/mL (≈ 1.25 µM).
As to `O=C1c2cccc3cccc(c23)C(=O)N1CCN1CCN(C(=S)NC2CCCC2)CC1`, the “growth inhibition (GI)” value (in data set [3]; with Klebsiella pneumoniae; in the data set on Mycobacteroides chelonae; in the data set on Acinetobacter baumannii; with Escherichia coli; with Pseudomonas aeruginosa) was “inactive” each time. For the same compound, the “growth inhibition (GI)” value in data set [18] was “inactive”. The Activity entry in the data set on Staphylococcus aureus [4] was “Dose-Dependent Effect”; in the data set with Staphylococcus aureus [20], about 5 log10CFU/ml. Moreover, the MIC in the data set with Staphylococcus aureus [5] was 0.25 µg/mL (≈ 0.573 µM); in the data set with Staphylococcus aureus [6] it was 0.25 µg/mL (≈ 0.573 µM); in the data set with Staphylococcus aureus [7], 0.125 µg/mL (≈ 0.286 µM); in [8], 2 µg/mL (≈ 4.58 µM); with Staphylococcus aureus [9], 0.125 µg/mL (≈ 0.286 µM); with Staphylococcus aureus [10], 0.125 µg/mL (≈ 0.286 µM). Moreover, the minimum inhibitory concentration (MIC) with Staphylococcus aureus [11] came out at 0.125 µg/mL (≈ 0.286 µM); with Staphylococcus aureus [13], 0.125 µg/mL (≈ 0.286 µM); in the data set with Staphylococcus aureus [14], 0.125 µg/mL (≈ 0.286 µM); in the data set on Staphylococcus aureus [15], 0.25 µg/mL (≈ 0.573 µM); in the data set with Staphylococcus aureus [16], 0.125 µg/mL (≈ 0.286 µM); in the data set with Staphylococcus aureus [17], 0.125 µg/mL (≈ 0.286 µM). The MIC amounted to 0.125 µg/mL (≈ 0.286 µM) in the data set with Staphylococcus aureus [19], 0.125 µg/mL (≈ 0.286 µM) with Staphylococcus aureus [22] and 0.25 µg/mL (≈ 0.573 µM) in the data set on Staphylococcus aureus [23]. In data set [12], this compound had a CC50 of over 20 µg/mL. Besides, the selectivity ratio in data set [21] is over 160.
As to `CCNc1ccc2c3c(cccc13)C(=O)N(CC(O)Cn1c([N+](=O)[O-])cnc1C)C2=O` (stereo unspecified), the MIC in the data set on Staphylococcus aureus [24] came out at 40 µM (≈ 16.9 µg/mL).
